{
  "source": "ChEMBL document CHEMBL1158007",
  "about": "“Steroidal glycosides from the bulbs of Allium jesdianum” (J Nat Prod, 1999)",
  "key": {"KM12": {"tested_on": "KM12", "assay": "Growth inhibition of human KM12 cells after 72 hrs by MTT assay", "assay_type": "functional", "conditions": "KM12, 72 h"}, "A498": {"tested_on": "A498", "assay": "Growth inhibition of human A498 cells after 72 hrs by MTT assay", "assay_type": "functional", "conditions": "A498, 72 h"}, "HL-60(TB)": {"tested_on": "HL-60(TB)", "assay": "Growth inhibition of human HL-60(TB) cells after 72 hrs by MTT assay", "assay_type": "functional", "conditions": "HL-60, 72 h"}, "MOLT-4": {"tested_on": "MOLT-4", "assay": "Growth inhibition of human MOLT-4 cells after 72 hrs by MTT assay", "assay_type": "functional", "conditions": "MOLT-4, 72 h"}, "MCF7": {"tested_on": "MCF7", "assay": "Growth inhibition of human MCF7 cells after 72 hrs by MTT assay", "assay_type": "functional", "conditions": "MCF7, 72 h"}, "UACC-62": {"tested_on": "UACC-62", "assay": "Growth inhibition of human UACC-62 cells after 72 hrs by MTT assay", "assay_type": "functional", "conditions": "UACC-62, 72 h"}, "SK-MEL-5": {"tested_on": "SK-MEL-5", "assay": "Growth inhibition of human SK-MEL-5 cells after 72 hrs by MTT assay", "assay_type": "functional", "conditions": "SK-MEL-5, 72 h"}, "Malme-3M": {"tested_on": "Malme-3M", "assay": "Growth inhibition of human MALME-3M cells after 72 hrs by MTT assay", "assay_type": "functional"}, "HL-60": {"tested_on": "HL-60", "assay": "Cytotoxicity against human HL-60 cells after 72 hrs by MTT assay", "assay_type": "functional, cell-based", "conditions": "HL-60, 72 h", "method_in_brief": "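HL-60 cells grown in RPMI 1640 with 10% FBS, L-glutamine, penicillin and streptomycin, seeded at 3 × 10^4 cells/mL, and preincubated 24 h at 37 °C in 5% CO2. Sample in EtOH-H2O (1:1) added to a final 0.01-10 µg/mL, with vehicle-only controls, for 72 h. MTT added for 4 h, then formazan dissolved in DMSO and read at 550 nm. IC50 taken from the dose-response curve.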"}, "UO-31": {"tested_on": "UO-31", "assay": "Growth inhibition of human UO-31 cells after 72 hrs by MTT assay", "assay_type": "functional", "conditions": "UO-31, 72 h"}, "NCI-H226": {"tested_on": "NCI-H226", "assay": "Growth inhibition of human NCI-H226 cells after 72 hrs by MTT assay", "assay_type": "functional", "conditions": "NCI-H226, 72 h"}, "UACC-257": {"tested_on": "UACC-257", "assay": "Growth inhibition of human UACC-257 cells after 72 hrs by MTT assay", "assay_type": "functional", "conditions": "UACC-257, 72 h"}, "SN12C": {"tested_on": "SN12C", "assay": "Growth inhibition of human SN12C cells after 72 hrs by MTT assay", "assay_type": "functional", "conditions": "read-out: LC50 (the source's name)"}, "TK-10": {"tested_on": "TK-10", "assay": "Growth inhibition of human TK-10 cells after 72 hrs by MTT assay", "assay_type": "functional", "conditions": "TK-10, 72 h"}, "M14": {"tested_on": "M14", "assay": "Growth inhibition of human M14 cells after 72 hrs by MTT assay", "assay_type": "functional", "conditions": "M14, 72 h"}, "SR": {"tested_on": "SR", "assay": "Growth inhibition of human SR cells after 72 hrs by MTT assay", "assay_type": "functional"}, "HCT-15": {"tested_on": "HCT-15", "assay": "Growth inhibition of human HCT-15 cells after 72 hrs by MTT assay", "assay_type": "functional", "conditions": "HCT-15, 72 h"}, "SK-MEL-2": {"tested_on": "SK-MEL-2", "assay": "Growth inhibition of human SK-MEL-2 cells after 72 hrs by MTT assay", "assay_type": "functional", "conditions": "SK-MEL-2, 72 h"}, "SF-268": {"tested_on": "SF-268", "assay": "Growth inhibition of human SF-268 cells after 72 hrs by MTT assay", "assay_type": "functional", "conditions": "SF-268, 72 h"}, "OVCAR-4": {"tested_on": "OVCAR-4", "assay": "Growth inhibition of human OVCAR-4 cells after 72 hrs by MTT assay", "assay_type": "functional", "conditions": "OVCAR-4, 72 h"}, "[1]": {"conditions": "read-out: LC50 (the source's name)"}},
  "data": [
    {"smiles": "C[C@@H]1CC[C@@]2(OC1)O[C@H]1C[C@H]3[C@@H]4CC[C@H]5C[C@@H](O[C@@H]6O[C@H](CO)[C@H](O[C@@H]7O[C@H](CO)[C@@H](O)[C@H](O[C@@H]8OC[C@@H](O)[C@H](O)[C@H]8O)[C@H]7O[C@@H]7O[C@H](CO)[C@@H](O)[C@H](O)[C@H]7O)[C@H](O)[C@H]6O)[C@H](O)C[C@]5(C)[C@H]4CC[C@]3(C)[C@H]1[C@@H]2C", "values": [
      {"measurement": "GI50", "setting": "KM12", "result": 8.9, "unit": "µM"},
      {"measurement": "TGI", "setting": "KM12", "result": 23, "unit": "µM"},
      {"measurement": "CC50", "setting": "KM12; [1]", "result": 55, "unit": "µM"},
      {"measurement": "GI50", "setting": "A498", "result": 4.9, "unit": "µM"},
      {"measurement": "TGI", "setting": "A498", "result": 35, "unit": "µM"},
      {"measurement": "CC50", "setting": "A498; [1]", "result": "< 100", "unit": "µM"},
      {"measurement": "GI50", "setting": "HL-60(TB)", "result": 4.7, "unit": "µM"},
      {"measurement": "TGI", "setting": "HL-60(TB)", "result": 48, "unit": "µM"},
      {"measurement": "CC50", "setting": "HL-60(TB); [1]", "result": "< 100", "unit": "µM"},
      {"measurement": "GI50", "setting": "MOLT-4", "result": 41, "unit": "µM"},
      {"measurement": "TGI", "setting": "MOLT-4", "result": 97, "unit": "µM"},
      {"measurement": "CC50", "setting": "MOLT-4; [1]", "result": "< 100", "unit": "µM"},
      {"measurement": "GI50", "setting": "MCF7", "result": 0.3, "unit": "µM"},
      {"measurement": "TGI", "setting": "MCF7", "result": 0.62, "unit": "µM"},
      {"measurement": "CC50", "setting": "MCF7; [1]", "result": 1.9, "unit": "µM"},
      {"measurement": "GI50", "setting": "UACC-62", "result": 17, "unit": "µM"},
      {"measurement": "TGI", "setting": "UACC-62", "result": 42, "unit": "µM"},
      {"measurement": "CC50", "setting": "UACC-62; [1]", "result": "< 100", "unit": "µM"},
      {"measurement": "GI50", "setting": "SK-MEL-5", "result": 4.1, "unit": "µM"},
      {"measurement": "TGI", "setting": "SK-MEL-5", "result": 40, "unit": "µM"},
      {"measurement": "CC50", "setting": "SK-MEL-5; [1]", "result": "< 100", "unit": "µM"},
      {"measurement": "GI50", "setting": "Malme-3M", "result": 19, "unit": "µM"},
      {"measurement": "TGI", "setting": "Malme-3M", "result": 35, "unit": "µM"},
      {"measurement": "CC50", "setting": "Malme-3M; [1]", "result": 69, "unit": "µM"},
      {"measurement": "IC50", "setting": "HL-60", "result": 1.5, "unit": "µg/mL"},
      {"measurement": "GI50", "setting": "UO-31", "result": 2.4, "unit": "µM"},
      {"measurement": "TGI", "setting": "UO-31", "result": 12, "unit": "µM"},
      {"measurement": "CC50", "setting": "UO-31; [1]", "result": 50, "unit": "µM"},
      {"measurement": "GI50", "setting": "NCI-H226", "result": 15, "unit": "µM"},
      {"measurement": "TGI", "setting": "NCI-H226", "result": 34, "unit": "µM"},
      {"measurement": "CC50", "setting": "NCI-H226; [1]", "result": 76, "unit": "µM"},
      {"measurement": "GI50", "setting": "UACC-257", "result": 17, "unit": "µM"},
      {"measurement": "TGI", "setting": "UACC-257", "result": 36, "unit": "µM"},
      {"measurement": "CC50", "setting": "UACC-257; [1]", "result": 71, "unit": "µM"},
      {"measurement": "CC50", "setting": "SN12C", "result": "< 100", "unit": "µM"},
      {"measurement": "GI50", "setting": "TK-10", "result": 4.4, "unit": "µM"},
      {"measurement": "TGI", "setting": "TK-10", "result": "< 100", "unit": "µM"},
      {"measurement": "CC50", "setting": "TK-10; [1]", "result": "< 100", "unit": "µM"},
      {"measurement": "GI50", "setting": "M14", "result": 16, "unit": "µM"},
      {"measurement": "TGI", "setting": "M14", "result": 35, "unit": "µM"},
      {"measurement": "CC50", "setting": "M14; [1]", "result": 74, "unit": "µM"},
      {"measurement": "GI50", "setting": "SR", "result": 63, "unit": "µM"},
      {"measurement": "TGI", "setting": "SR", "result": "< 100", "unit": "µM"},
      {"measurement": "CC50", "setting": "SR; [1]", "result": "< 100", "unit": "µM"},
      {"measurement": "GI50", "setting": "HCT-15", "result": 1.4, "unit": "µM"},
      {"measurement": "TGI", "setting": "HCT-15", "result": 11, "unit": "µM"},
      {"measurement": "CC50", "setting": "HCT-15; [1]", "result": 46, "unit": "µM"},
      {"measurement": "GI50", "setting": "SK-MEL-2", "result": 5.5, "unit": "µM"},
      {"measurement": "TGI", "setting": "SK-MEL-2", "result": 19, "unit": "µM"},
      {"measurement": "CC50", "setting": "SK-MEL-2; [1]", "result": 48, "unit": "µM"},
      {"measurement": "GI50", "setting": "SF-268", "result": 13, "unit": "µM"},
      {"measurement": "TGI", "setting": "SF-268", "result": 28, "unit": "µM"},
      {"measurement": "CC50", "setting": "SF-268; [1]", "result": 59, "unit": "µM"},
      {"measurement": "GI50", "setting": "OVCAR-4", "result": 2, "unit": "µM"},
      {"measurement": "TGI", "setting": "OVCAR-4", "result": 4.6, "unit": "µM"},
      {"measurement": "CC50", "setting": "OVCAR-4; [1]", "result": 13, "unit": "µM"}
    ]}
  ]
}
